According to ChEMBL document CHEMBL1833841, “Synthesis and biological evaluation of a novel class of isatin analogs as dual inhibitors of tubulin polymerization and Akt pathway” (Bioorg Med Chem, 2011):
Where a name gives a salt, the structure may show the parent alone. Calls of active or inactive are those of the source. No cut-off for these calls is given here.

What was measured:
HT-29 [1] = assay: Cytotoxicity against human HT-29 cells after 48 hrs by MTS assay; type: functional, cell-based; details: HT-29, 48 h
How it was run: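 HT29 cells maintained in RPMI with 10% FBS. 5×10^3 cells/well were left to adhere 24 h, then exposed 48 h to compound (DMSO stock diluted in DMEM, 0.5–50 µM). MTS absorbance at 490 nm normalized to control. IC50 from sigmoidal variable-slope fit. Triplicates, at least two independent experiments.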

A549 = assay: Cytotoxicity against human A549 cells after 48 hrs by MTS assay; type: functional, cell-based; details: A549, 48 h
How it was run: (§1)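 A549, MCF-7 and UACC903 cells grown in DMEM with 10% FBS at 37°C, 5% CO2. 5×10^3 cells/well were left to adhere 24 h, then treated 48 h with compound (DMSO stock diluted in DMEM, 0.5–50 µM). MTS read at 490 nm and normalized to control. Dose-response fitted as sigmoidal, variable slope. Triplicates from at least two independent experiments.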

UACC-903 = assay: Cytotoxicity against human UACC903 cells after 48 hrs by MTS assay; type: functional, cell-based; details: UACC-903, 48 h; how it was run: as §1
MCF7 = assay: Cytotoxicity against human MCF7 cells after 48 hrs by MTS assay; type: functional, cell-based; details: MCF7, 48 h; how it was run: as §1
HT-29 [2] = assay: Induction of apoptosis in human HT-29 cells assessed as viable cells at 2.5 uM after 24 hrs by PE annexin V and 7-Aminoactinomycin D staining-based flow cytometry (reference value: 93.2%); type: functional; details: HT-29, 24 h, read-out: Activity
How it was run: (§2)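 HT29 cells were treated with 1.25–5.0 µM compound or DMSO for 24 h at 37°C, harvested by low-speed centrifugation and washed twice in cold PBS. They were resuspended in binding buffer at 1×10^6 cells/ml, stained with PE annexin V and 7-AAD for 15 min at RT in the dark, and quantified by flow cytometry.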

HT-29 [3] = assay: Induction of apoptosis in human HT-29 cells at 1.25 uM after 24 hrs by PE annexin V and 7-Aminoactinomycin D staining-based flow cytometry; type: functional
How it was run: (§3)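 HT29 cells (RPMI, 10% FBS) treated with 1.25, 2.5 or 5 μM, or DMSO control, for 24 h at 37 °C. Cells then harvested, washed twice in cold PBS and resuspended at 1×10^6 cells/ml in binding buffer. Stained with PE annexin V and 7-AAD for 15 min at RT in the dark, then analysed by flow cytometry. 7-AAD-positive cells counted as dead.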

HT-29 [4] = assay: Induction of apoptosis in human HT-29 cells assessed as dead cells at 2.5 uM after 24 hrs by PE annexin V and 7-Aminoactinomycin D staining-based flow cytometry (reference value: 1.33%); type: functional; how it was run: as §3
HT-29 [5] = assay: Induction of apoptosis in human HT-29 cells after 24 hrs by PE annexin V and 7-Aminoactinomycin D staining-based flow cytometry; type: functional, cell-based; how it was run: as §2
HT-29 [6] = assay: Induction of apoptosis in human HT-29 cells assessed as viable cells at 5 uM after 24 hrs by PE annexin V and 7-Aminoactinomycin D staining-based flow cytometry (reference value: 93.2%); type: functional; details: HT-29, 24 h, read-out: Activity; how it was run: as §2
HT-29 [7] = assay: Induction of apoptosis in human HT-29 cells at 5 uM after 24 hrs by PE annexin V and 7-Aminoactinomycin D staining-based flow cytometry (reference value: 6.8%); type: functional; how it was run: as §3
Bos taurus = organism: Bos taurus; assay: Inhibition of bovine brain tubulin polymerization at 10 uM after 1 hrs by fluorescence assay
How it was run: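 Compound at 10 µM final, DMSO as control. Fluorescence (ex 360, em 440 nm) read every 10 s for 1 h at 37°C, duplicate wells.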

HT-29 [8] = assay: Induction of apoptosis in human HT-29 cells assessed as early apoptotic cells at 2.5 uM after 24 hrs by PE annexin V and 7-Aminoactinomycin D staining-based flow cytometry (reference value: 1.37%); type: functional; how it was run: as §2
HT-29 [9] = assay: Inhibition of AKT expression in human HT-29 cells assessed as total AKT level at 1 uM after 24 hrs by Western blotting; type: functional, cell-based
How it was run: (§4)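 HT29 cells treated 24 h with 1 or 2 µM compound or no drug. Lysed in HEPES/NaCl/EDTA/NP40 buffer with phosphatase and protease inhibitors. Protein equalized by Bradford, run on 10% gels, semi-dry transfer to nitrocellulose, blocked in 5% milk. Pan-Akt or phospho-Akt rabbit polyclonal primaries overnight at 4°C, HRP secondaries, chemiluminescence. β-actin loading control.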

[10] = biological target: RAC-alpha serine/threonine-protein kinase (Homo sapiens) (UniProt P31749); assay: Inhibition of AKT phosphorylation in human HT-29 cells assessed as p-AKT level at 1 uM after 24 hrs by Western blotting; type: cell-based; how it was run: as §4
HT-29 [11] = assay: Induction of apoptosis in human HT-29 cells assessed as late apoptosis or necrotic cells at 1.25 uM after 24 hrs by PE annexin V and 7-Aminoactinomycin D staining-based flow cytometry (reference value: 4.1%); type: functional; how it was run: as §2
HT-29 [12] = assay: Induction of apoptosis in human HT-29 cells assessed as viable cells at 1.25 uM after 24 hrs by PE annexin V and 7-Aminoactinomycin D staining-based flow cytometry (reference value: 93.2%); type: functional; details: HT-29, 24 h, read-out: Activity; how it was run: as §2
HT-29 [13] = assay: Induction of apoptosis in human HT-29 cells assessed as dead cells at 5 uM after 24 hrs by PE annexin V and 7-Aminoactinomycin D staining-based flow cytometry (reference value: 1.33%); type: functional; how it was run: as §3
HT-29 [14] = assay: Induction of apoptosis in human HT-29 cells assessed as dead cells at 1.25 uM after 24 hrs by PE annexin V and 7-Aminoactinomycin D staining-based flow cytometry (reference value: 1.33%); type: functional; how it was run: as §3
HT-29 [15] = assay: Induction of apoptosis in human HT-29 cells at 2.5 uM after 24 hrs by PE annexin V and 7-Aminoactinomycin D staining-based flow cytometry; type: functional; how it was run: as §3
HT-29 [16] = assay: Induction of apoptosis in human HT-29 cells assessed as early apoptotic cells at 5 uM after 24 hrs by PE annexin V and 7-Aminoactinomycin D staining-based flow cytometry (reference value: 1.37%); type: functional; how it was run: as §2
HT-29 [17] = assay: Induction of apoptosis in human HT-29 cells assessed as late apoptosis or necrotic cells at 5 uM after 24 hrs by PE annexin V and 7-Aminoactinomycin D staining-based flow cytometry (reference value: 4.1%); type: functional; how it was run: as §2
HT-29 [18] = assay: Induction of apoptosis in human HT-29 cells assessed as increase in caspase 3/7 activation after 24 hrs by fluorescence spectrophotometry; type: functional, cell-based
How it was run: (§5)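 HT29 cells seeded at 1×10^4/well and grown 24 h, then treated 24 h with 1.25–5 µM compound or DMSO. Equal volume of Apo-ONE caspase-3/7 reagent added, shaken 30 s, incubated 2 h at RT. Cleaved-substrate fluorescence read at ex 498/em 521 nm, expressed relative to DMSO cells. Means ± SD, triplicate, one representative experiment.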

HT-29 [19] = assay: Induction of apoptosis in human HT-29 cells assessed as late apoptosis or necrotic cells at 2.5 uM after 24 hrs by PE annexin V and 7-Aminoactinomycin D staining-based flow cytometry (reference value: 4.1%); type: functional; how it was run: as §2
HT-29 [20] = assay: Inhibition of AKT expression in human HT-29 cells assessed as total AKT level at 2 uM after 24 hrs by Western blotting; type: functional, cell-based; how it was run: as §4
HT-29 [21] = assay: Induction of apoptosis in human HT-29 cells assessed as early apoptotic cells at 1.25 uM after 24 hrs by PE annexin V and 7-Aminoactinomycin D staining-based flow cytometry (reference value: 1.37%); type: functional; how it was run: as §2
HT-29 [22] = assay: Induction of apoptosis in human HT-29 cells assessed as increase in caspase 3/7 activation after 24 hrs by fluorescence spectrophotometry relative to control; type: functional; set-up: concentration or dose not given beside the values; how it was run: as §5

Chain of RAC-alpha serine/threonine-protein kinase (Homo sapiens) (P31749 whole entry): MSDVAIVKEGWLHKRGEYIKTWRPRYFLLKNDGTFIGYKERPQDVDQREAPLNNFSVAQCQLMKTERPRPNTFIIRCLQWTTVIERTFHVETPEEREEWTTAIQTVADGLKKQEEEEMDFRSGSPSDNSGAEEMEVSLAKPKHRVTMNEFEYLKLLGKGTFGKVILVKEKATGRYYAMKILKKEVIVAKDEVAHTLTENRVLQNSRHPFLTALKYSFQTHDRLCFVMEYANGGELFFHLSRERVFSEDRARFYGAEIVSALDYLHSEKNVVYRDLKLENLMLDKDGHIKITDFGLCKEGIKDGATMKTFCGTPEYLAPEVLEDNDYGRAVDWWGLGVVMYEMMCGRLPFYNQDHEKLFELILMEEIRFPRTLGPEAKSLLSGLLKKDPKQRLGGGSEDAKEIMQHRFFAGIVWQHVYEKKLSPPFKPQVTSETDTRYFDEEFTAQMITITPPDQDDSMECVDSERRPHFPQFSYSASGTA

N#C[Se]Cc1ccc(CN2C(=O)C(=O)c3cc(Br)cc(Br)c32)cc1
IC50 (HT-29 [1]): 2.59 µM | IC50 (A549): 2.41 µM | IC50 (UACC-903): 12.1 µM | IC50 (MCF7): 1.45 µM

O=C1C(=O)N(Cc2ccc(CN=C=S)cc2)c2c(Br)cc(Br)cc21
viability at 2.5 µM (HT-29 [2]): 63.4% | Activity (HT-29 [3]): 16.38% | Activity (HT-29 [4]): 6.56% | Activity (HT-29 [5]): Dose-dependent effect | viability at 5 µM (HT-29 [6]): 38.8% | Activity (HT-29 [7]): 61.23% | inhibition (Bos taurus): 77% | Activity (HT-29 [8]): 6.78% | inhibition (HT-29 [9]): Active | inhibition [10]: inactive | Activity (HT-29 [11]): 8.59% | viability at 1.25 µM (HT-29 [12]): 83.6% | Activity (HT-29 [13]): 10.8% | Activity (HT-29 [14]): 4.29% | Activity (HT-29 [15]): 36.64% | IC50 (HT-29 [1]): 1.09 µM | Activity (HT-29 [16]): 2.93% | IC50 (A549): 3.82 µM | IC50 (UACC-903): 3.11 µM | Activity (HT-29 [17]): 47.5% | Activity (HT-29 [18]): Dose-dependent effect | IC50 (MCF7): 12 µM | Activity (HT-29 [19]): 23.3% | inhibition (HT-29 [20]): Active | Activity (HT-29 [21]): 3.5% | fold change (FC) (HT-29 [22]): 16

N#CSCCCCN1C(=O)C(=O)c2cc(Br)cc(Br)c21
IC50 (HT-29 [1]): 2.42 µM | IC50 (A549): 5.53 µM | IC50 (UACC-903): 2.06 µM | IC50 (MCF7): 22.1 µM

O=C1C(=O)N(CCCCCl)c2c(Br)cc(Br)cc21
IC50 (HT-29 [1]): 2.51 µM | IC50 (A549): 3.81 µM | IC50 (UACC-903): 3.74 µM | IC50 (MCF7): 14.9 µM

O=C1C(=O)N(CCCCl)c2c(Br)cc(Br)cc21
IC50 (HT-29 [1]): 2.57 µM | IC50 (A549): 5.27 µM | IC50 (UACC-903): 8.57 µM | IC50 (MCF7): 21.5 µM

CC[C@]1(O)C[C@@H]2CN(CCc3c([nH]c4ccccc34)[C@@](C(=O)OC)(c3cc4c(cc3OC)N(C)[C@H]3[C@@](O)(C(=O)OC)[C@H](OC(C)=O)[C@]5(CC)C=CCN6CC[C@]43[C@@H]65)C2)C1 [VINBLASTINE SULFATE]
inhibition (Bos taurus): 66% | IC50 (HT-29 [1]): 0.55 µM | IC50 (UACC-903): 1.65 µM
